Source: PubChem (Broad Institute)
Sampled rows, rich in hits. Any-hit rate of the full collection: about 2.9%.
Vif inh: blocks HIV Vif function; HEK293T cells, Vif self-association by quenched fluorescence, imaging, 24 h; inhibition, % at 7.49 µM; actives 0.35% (n = 340,000); AID 602346; in the data active = inhibition above about 50%, passing the limit was not always enough
PglD DTNB: blocks C. jejuni PglD acetyltransferase activity; purified PglD enzyme, DTNB colorimetric CoA detection; AID 602405; inhibition, % at 12.5 µM; actives 0.098% (n = 360,000); in the data active = inhibition above about 16%, passing the limit was not always enough
FGF22 binding: FGF22 (human) thermal shift binding; recombinant FGF22 thermal shift, SYPRO orange fluorescence; percent of sucrose octasulfate shift, DMSO zero; activity (Tm shift, normalised), % at 9.99 µM; actives 1.5% (n = 340,000);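 active = mean Tm shift, scaled 0 neutral to 100 positive control, at about 1.3% or above, every replicate too, limit read from the data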
Target sequence (Q9HCT0 whole entry, looked up): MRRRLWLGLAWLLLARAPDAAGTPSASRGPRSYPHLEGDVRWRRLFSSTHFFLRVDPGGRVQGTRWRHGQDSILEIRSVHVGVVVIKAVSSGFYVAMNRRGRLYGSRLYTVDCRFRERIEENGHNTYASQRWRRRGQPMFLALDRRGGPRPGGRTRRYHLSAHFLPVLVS
Ecoli rRNA inh: selective bacterial rRNA inhibition in E. coli; E. coli WT GFP vs humanized-ribosome RFP mutants, fluorescence, 24 h; active compounds read low; DMSO median 0, no signal -100; GFP signal change (wild-type ribosome), % (test concentration not listed); actives 1.6% (n = 350,000); AID 720706;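 active = significant combined selectivity score with lowered wild-type GFP, culture density cut under 30%, mutant RFP and density less affected; inactive = any of these conditions unmet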
PGC1a acetyl inh: modulators of PGC1a acetylation | AID 651687 | inhibition, % at 15.6 µM | actives 0.17% (n = 350,000) | U2OS PGC1a acetylation, AlphaScreen anti-acetyl-lysine; with virally co-expressed GCN5 acetyltransferase;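 active = every replicate shows inhibition of at least 40%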;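 also: 0% = neutral control wells and 100% = positive control wells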
Cneo AK release: causes C. neoformans cell lysis; lysis activity, % at 15 µM; adenylate kinase release luminescence, 4 h; normalised: neutral wells 0, clomiphene wells 100; AID 651654; actives 0.2% (n = 360,000);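 active = mean lysis activity across replicates of at least 80%, whatever share of replicates individually reach that level; inactive = mean lysis activity below 80%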
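read-out = cell lysis signal | test system = log-phase Cryptococcus neoformans yeast cells | input = cells at 5 × 10^6 per mL | medium = fresh YPD growth medium | signal = luminescent adenylate kinase detection reagent | timing = 4 h at 37 °C static, read 1 h later | dosing = single dose | controls = Clomiphene as positive lysis control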
Starred values were filed as active, the others as inactive; . = no result shown.

SMILES	Vif inh	PglD DTNB	FGF22 binding	Ecoli rRNA inh	PGC1a acetyl inh	Cneo AK release
Cc1nc(-c2ccc3c(c2)OCCO3)cs1	-7	.	43*	5	.	.
COCC(=O)N1C[C@@H](C)[C@@H](OC)CN(C)C(=O)c2ccc(NC(=O)c3ccccc3)cc2OC[C@@H]1C	.	3	0	2	3	-2
C[C@@H]1CN([C@H](C)CO)C(=O)c2cc(C#CCN(C)C)cnc2O[C@H]1CN(C)Cc1cccc(C(=O)O)c1	.	.	0	8	3	.
CCC(=O)Nc1ccc2c(c1)OC[C@@H](C)N(CC1CCOCC1)C[C@@H](C)[C@H](OC)CN(C)C2=O	.	-3	0	1	0	-4
S=c1[nH]nc(C2COc3ccccc3O2)o1 (configuration not stated)	4	-4	.	4	.	-3
CO[C@@H]1CN(C)C(=O)c2ccc(NC(C)=O)cc2OC[C@@H](C)N(C(=O)CN2CCOCC2)C[C@H]1C	.	0	0	.	-4	-4
COc1ccc2c3c(n(C)c2c1)[C@@H](CO)N(C)CC31CN(S(=O)(=O)c2cn(C)cn2)C1	.	.	0	0	-7	.
CCCCn1c(N)c(N(CCOC)C(=O)c2cc(CC)c(C)s2)c(=O)[nH]c1=O	-4	-1	0	-2	.	1
Cc1ccc(Nc2nc(N)c(C#N)c(CC#N)c2C#N)cc1	-9	.	44*	-4	1	.
O=C(NC1=NCCS1)c1ccccc1OCc1ccccc1Cl	1	.	44*	2	.	.
COc1ccc(Cl)cc1C(=O)NN=C1CCCC1	-3	.	0	7	.	.
COC(=O)C1CCCCN1C(=O)c1cc(COc2cccc3cnccc23)on1 (configuration not stated)	-17	-2	-1	-31*	.	1
COc1ccccc1C(=O)NNC(=O)c1nn(Cc2ccccc2)c(=O)c2ccccc12	0	.	0	-24*	.	.
COC(=O)c1ccccc1N=Nc1c(C)noc1C	3	.	0	-28*	.	.
O=C(Nc1nc(-c2ccc3c(c2)OCCO3)cs1)C1CCCC1	-5	.	0	-34*	-13	.
Cc1ccc(S(=O)(=O)Nc2ccc3c(c2)C(=O)N([C@@H](C)CO)C[C@@H](C)[C@H](CN(C)C)O3)cc1	.	0	0	0	5	4
C=CC(=O)Nc1sc2c(c1C(N)=O)CCCC2	-3	5	0	-4	.	-2
CSCc1ccc(C(=O)OCc2nc3ccccc3s2)o1	5	-3	43*	-16*	5	-1
Cc1noc(C)c1NC(=O)N[C@H]1CC[C@H](CCNC(=O)C2CCCCC2)O[C@@H]1CO	.	-3	0	2	2	8
CO[C@H]1CN(C)C(=O)c2ccc(NC(=O)C3CC3)cc2OC[C@@H](C)N(Cc2cncnc2)C[C@H]1C	.	.	.	1	-23	.
COc1ccc(NC(=O)CN2C(=O)N(C)Cc3ccccc32)c(C)c1	2	.	44*	5	.	.
COCC1CN(CCc2ccc(F)cc2)S(=O)(=O)c2c(F)cccc2O1 (configuration not stated)	.	.	0	-22*	.	.
N/C(Cn1cncn1)=N\NC(=O)C(=O)Nc1cccc(C(F)(F)F)c1	27	-10	43*	4	10	2
CCc1sc(NC(=O)c2cc3ccccc3oc2=O)nc1-c1cccs1	55*	-1	0	4	.	1
C[C@@H]1CCCCO[C@@H](CN(C)Cc2ccccc2)[C@H](C)CN([C@H](C)CO)C(=O)c2cc(NC(=O)NC3CCCCC3)ccc2O1	.	3	0	-2	-3	3
O=C(CSc1nc2ccccc2c(=O)[nH]1)c1ccccc1	-3	0	0	3	12	0
CC1CCCCC12NC(=O)N(CC(=O)Nc1nccs1)C2=O (configuration not stated)	-1	-3	43*	12	2	-1
